Active and inactive are the calls of the source. The rule behind the calls is not given here.
How the values were obtained:
[1] = molecular target: DNA-dependent protein kinase catalytic subunit (Homo sapiens) (UniProt P78527); assay: Inhibition of recombinant human full length DNA-PK at 1 uM using GST-cMyc-p53 as substrate incubated for 40 mins in presence of [gamma-33P]-ATP by scintillation counting method relative to control
[2] = molecular target: Activin receptor type-1-like (Homo sapiens) (UniProt P37023); assay: Inhibition of recombinant human ALK1 (142 to end residues) at 1 uM using casein as substrate incubated for 40 mins in presence of [gamma-33P]-ATP by scintillation counting method relative to control
In short: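 Kinase panel profiling at 1 μM performed by Eurofins KinaseProfiler; percent inhibition reported as mean of two independent experiments.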

[3] = molecular target: Eukaryotic elongation factor 2 kinase (Homo sapiens) (UniProt O00418); assay: Inhibition of recombinant human eEF-2K (2 to end residues) at 1 uM using RKKFGESEKTKTKEFL as substrate incubated for 40 mins in presence of [gamma-33P]-ATP by scintillation counting method relative to control
In short: (§1)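 Tested at a single 1 uM in an outsourced commercial kinase-profiling panel, read as percent inhibition. Each value is the mean of two independent experiments.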

SiHa = assay: Inhibition of colony formation in human SiHa cells at 40 to 80 nM incubated for 5 days by crystal violet staining based light microscopy; type: functional, cell-based
In short: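 4 × 10^3 cells per well were cultured with graded concentrations for 5 days. Cells were then fixed with 20% methanol, stained with 0.5% crystal violet and photographed by light microscopy.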

[4] = molecular target: [Pyruvate dehydrogenase (acetyl-transferring)] kinase isozyme 4, mitochondrial (Homo sapiens) (UniProt Q16654); assay: Inhibition of recombinant human full length PDHK4 at 1 uM using KKKYHGHSMSDPGVSYRT as substrate incubated for 40 mins in presence of [gamma-33P]-ATP by scintillation counting method relative to control; in short: as §1
[5] = molecular target: Serine/threonine-protein kinase 32A (Homo sapiens) (UniProt Q8WU08); assay: Inhibition of recombinant human full length STK32A at 1 uM using casein as substrate incubated for 40 mins in presence of [gamma-33P]-ATP by scintillation counting method relative to control
In short: (§2)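 Single-point inhibition at 1 uM measured in a commercial kinase profiling panel (KinaseProfiler); each value is the mean of two independent experiments.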

[6] = molecular target: Myosin light chain kinase, smooth muscle (Homo sapiens) (UniProt Q15746); assay: Inhibition of recombinant human MLCK (1425 to 1771 residues) at 1 uM using KKLNRTLSFAEPG as substrate incubated for 40 mins in presence of [gamma-33P]-ATP by scintillation counting method relative to control
[7] = molecular target: MAP kinase-activated protein kinase 3 (Homo sapiens) (UniProt Q16644); assay: Inhibition of recombinant human MAPKAPK3 (2 to end residues) at 1 uM using KKLNRTLSVA as substrate incubated for 40 mins in presence of [gamma-33P]-ATP by scintillation counting method relative to control; in short: as §1
[8] = molecular target: Tyrosine-protein kinase Yes (Homo sapiens) (UniProt P07947); assay: Inhibition of recombinant human full length YES at 1 uM using poly(Glu, Tyr) 4:1 as substrate incubated for 40 mins in presence of [gamma-33P]-ATP by scintillation counting method relative to control
[9] = tested on: Proto-oncogene tyrosine-protein kinase receptor Ret (Homo sapiens), P07949 [V804L]; assay: Inhibition of recombinant human RET V804L mutant (658 to end residues) at 1 uM using KKKVSRSGLYRSPSMPENLNRPR as substrate incubated for 40 mins in presence of [gamma-33P]-ATP by scintillation counting method relative to control
[10] = molecular target: Tyrosine-protein kinase HCK (Homo sapiens) (UniProt P08631); assay: Inhibition of recombinant human HCK (230 to 497 residues) at 1 uM using GGMEDIYFEFMGGKKK as substrate incubated for 40 mins in presence of [gamma-33P]-ATP by scintillation counting method relative to control
[11] = molecular target: Inhibitor of nuclear factor kappa-B kinase subunit epsilon (Homo sapiens) (UniProt Q14164); assay: Inhibition of recombinant human full length IKKepsilon at 1 uM using casein as substrate incubated for 40 mins in presence of [gamma-33P]-ATP by scintillation counting method relative to control
HeLa [12] = assay: Induction of apoptosis in human HeLa cells assessed as increase in late apoptotic cells at 20 to 40 nM incubated for 48 hrs by annexin V FITC and propidium iodide staining based flow cytometry; type: functional, cell-based
In short: (§3)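 Cells were treated for 48 h, stained with FITC Annexin V and PI, and analyzed by flow cytometry to count early and late apoptotic cells.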

[13] = molecular target: Ephrin type-B receptor 2 (Homo sapiens) (UniProt P29323); assay: Inhibition of recombinant human EPhB2 (560 to end residues) at 1 uM using poly(Glu, Tyr) 4:1 as substrate incubated for 40 mins in presence of [gamma-33P]-ATP by scintillation counting method relative to control
[14] = molecular target: Serine/threonine-protein kinase 32C (Homo sapiens) (UniProt Q86UX6); assay: Inhibition of recombinant human full length STK32C at 1 uM using casein as substrate incubated for 40 mins in presence of [gamma-33P]-ATP by scintillation counting method relative to control
[15] = molecular target: Receptor tyrosine-protein kinase erbB-4 (Homo sapiens) (UniProt Q15303); assay: Inhibition of recombinant human ERBB4 (706 to 991 residues) at 1 uM using poly (Glu, Tyr) 4:1 as substrate incubated for 40 mins in presence of [gamma-33P]-ATP by scintillation counting method relative to control; in short: as §1
[16] = molecular target: Dual specificity mitogen-activated protein kinase kinase 1 (Homo sapiens) (UniProt Q02750); assay: Inhibition of recombinant human full length MEK1 at 1 uM using as unactive MAPK2 substrate incubated for 40 mins in presence of [gamma-33P]-ATP by scintillation counting method relative to control
[17] = molecular target: Insulin receptor (Homo sapiens) (UniProt P06213); assay: Inhibition of recombinant human IR (1005 to 1310 residues) at 1 uM using KKKSPGEYVNIEFG as substrate incubated for 40 mins in presence of [gamma-33P]-ATP by scintillation counting method relative to control
HeLa [18] = assay: Induction of apoptosis in human HeLa cells assessed as increase in early apoptotic cells at 20 to 40 nM incubated for 48 hrs by annexin V FITC and propidium iodide staining based flow cytometry; type: functional, cell-based; in short: as §3
[19] = molecular target: Serine/threonine-protein kinase mTOR (Homo sapiens) (UniProt P42345); assay: Inhibition of recombinant human full length mTOR at 1 uM using as peptide substrate incubated for 40 mins in presence of [gamma-33P]-ATP by scintillation counting method relative to control; in short: as §2
Mus musculus = assay: Antiangiogenic activity in Matrigel plug angiogenic BALB/c mouse assessed as reduction in blood vessel formation at 20 mg/kg, sc measured after 10 days by Matrigel plug assay; type: functional, organism-based
In short: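 Balb/c mice, 5 weeks old, were injected subcutaneously with 750 µL of a 2:1 mix of growth factor-reduced Matrigel and compound (10 or 20 mg/kg) or vehicle. Plugs were harvested after 10 days and the subcutaneous vessels photographed.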

Ephrin type-B receptor 2 (Homo sapiens), sequence (P29323 whole entry): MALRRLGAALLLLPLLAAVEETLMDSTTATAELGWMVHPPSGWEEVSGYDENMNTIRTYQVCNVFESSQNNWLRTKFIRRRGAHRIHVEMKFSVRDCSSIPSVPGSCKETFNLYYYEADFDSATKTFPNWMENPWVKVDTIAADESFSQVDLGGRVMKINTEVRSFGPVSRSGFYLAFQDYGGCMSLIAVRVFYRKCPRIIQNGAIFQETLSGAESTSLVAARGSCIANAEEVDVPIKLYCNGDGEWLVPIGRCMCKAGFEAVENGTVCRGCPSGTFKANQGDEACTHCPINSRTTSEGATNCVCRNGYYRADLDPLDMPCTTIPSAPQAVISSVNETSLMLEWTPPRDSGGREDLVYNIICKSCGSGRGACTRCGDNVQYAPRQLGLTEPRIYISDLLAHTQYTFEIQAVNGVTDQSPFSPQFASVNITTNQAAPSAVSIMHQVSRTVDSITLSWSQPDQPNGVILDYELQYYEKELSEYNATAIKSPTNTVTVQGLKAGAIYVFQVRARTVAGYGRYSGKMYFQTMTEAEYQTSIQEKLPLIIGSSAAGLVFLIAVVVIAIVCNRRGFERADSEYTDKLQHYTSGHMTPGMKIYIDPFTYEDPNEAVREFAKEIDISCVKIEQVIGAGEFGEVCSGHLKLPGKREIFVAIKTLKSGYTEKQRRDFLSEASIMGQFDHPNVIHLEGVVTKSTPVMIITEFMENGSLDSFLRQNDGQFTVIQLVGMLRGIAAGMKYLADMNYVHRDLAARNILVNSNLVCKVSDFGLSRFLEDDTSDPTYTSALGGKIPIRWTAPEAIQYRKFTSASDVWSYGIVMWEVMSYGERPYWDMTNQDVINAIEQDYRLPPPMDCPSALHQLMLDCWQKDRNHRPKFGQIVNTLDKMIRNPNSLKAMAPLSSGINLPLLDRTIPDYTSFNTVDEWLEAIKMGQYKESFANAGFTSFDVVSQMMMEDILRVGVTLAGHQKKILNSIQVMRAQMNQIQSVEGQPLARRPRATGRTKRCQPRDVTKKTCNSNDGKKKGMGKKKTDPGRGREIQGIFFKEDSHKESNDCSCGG
MAP kinase-activated protein kinase 3 (Homo sapiens), sequence (Q16644 whole entry, looked up): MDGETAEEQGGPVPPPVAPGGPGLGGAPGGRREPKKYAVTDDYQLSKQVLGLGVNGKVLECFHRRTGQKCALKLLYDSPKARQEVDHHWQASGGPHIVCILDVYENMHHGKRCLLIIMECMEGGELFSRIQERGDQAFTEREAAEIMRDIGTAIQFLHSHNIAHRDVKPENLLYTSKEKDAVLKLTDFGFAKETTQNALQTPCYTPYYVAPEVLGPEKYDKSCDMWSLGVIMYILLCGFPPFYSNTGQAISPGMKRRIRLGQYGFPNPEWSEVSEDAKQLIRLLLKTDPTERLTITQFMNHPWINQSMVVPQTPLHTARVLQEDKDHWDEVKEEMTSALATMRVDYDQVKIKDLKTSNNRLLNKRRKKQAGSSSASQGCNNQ
Activin receptor type-1-like (Homo sapiens), sequence (P37023 whole entry): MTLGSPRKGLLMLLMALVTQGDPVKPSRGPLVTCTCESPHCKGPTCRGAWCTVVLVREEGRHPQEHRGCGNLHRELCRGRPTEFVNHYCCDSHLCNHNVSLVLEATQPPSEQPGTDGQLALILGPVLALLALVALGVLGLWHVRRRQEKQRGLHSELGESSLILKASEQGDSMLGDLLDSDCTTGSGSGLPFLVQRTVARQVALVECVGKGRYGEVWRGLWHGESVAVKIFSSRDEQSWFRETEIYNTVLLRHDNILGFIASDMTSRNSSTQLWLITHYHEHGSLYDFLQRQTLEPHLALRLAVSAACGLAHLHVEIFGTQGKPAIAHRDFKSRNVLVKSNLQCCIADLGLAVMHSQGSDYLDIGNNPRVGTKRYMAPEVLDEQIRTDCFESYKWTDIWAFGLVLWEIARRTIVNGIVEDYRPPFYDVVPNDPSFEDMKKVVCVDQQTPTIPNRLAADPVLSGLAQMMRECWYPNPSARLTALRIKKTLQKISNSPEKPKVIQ
Inhibitor of nuclear factor kappa-B kinase subunit epsilon (Homo sapiens), sequence (Q14164 whole entry): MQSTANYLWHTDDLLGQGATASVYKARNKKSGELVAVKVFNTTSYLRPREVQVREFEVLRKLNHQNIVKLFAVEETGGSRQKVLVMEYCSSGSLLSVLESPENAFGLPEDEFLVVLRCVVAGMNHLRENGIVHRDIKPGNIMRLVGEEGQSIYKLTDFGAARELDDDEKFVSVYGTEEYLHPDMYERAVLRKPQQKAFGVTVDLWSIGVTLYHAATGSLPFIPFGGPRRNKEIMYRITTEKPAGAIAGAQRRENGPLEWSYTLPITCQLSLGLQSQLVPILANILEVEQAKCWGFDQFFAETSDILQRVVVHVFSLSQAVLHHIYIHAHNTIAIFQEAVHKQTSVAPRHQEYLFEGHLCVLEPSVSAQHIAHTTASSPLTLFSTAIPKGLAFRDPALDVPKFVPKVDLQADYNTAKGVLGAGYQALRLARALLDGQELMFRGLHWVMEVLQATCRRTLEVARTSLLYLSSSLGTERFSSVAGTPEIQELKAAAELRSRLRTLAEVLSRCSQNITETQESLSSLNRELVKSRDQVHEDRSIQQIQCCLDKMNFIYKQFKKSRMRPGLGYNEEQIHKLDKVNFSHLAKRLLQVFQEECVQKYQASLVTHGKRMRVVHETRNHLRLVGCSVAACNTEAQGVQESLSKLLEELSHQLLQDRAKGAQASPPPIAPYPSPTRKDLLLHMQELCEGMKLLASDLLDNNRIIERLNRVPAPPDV
Insulin receptor (Homo sapiens), sequence (P06213 28-758 limits assumed): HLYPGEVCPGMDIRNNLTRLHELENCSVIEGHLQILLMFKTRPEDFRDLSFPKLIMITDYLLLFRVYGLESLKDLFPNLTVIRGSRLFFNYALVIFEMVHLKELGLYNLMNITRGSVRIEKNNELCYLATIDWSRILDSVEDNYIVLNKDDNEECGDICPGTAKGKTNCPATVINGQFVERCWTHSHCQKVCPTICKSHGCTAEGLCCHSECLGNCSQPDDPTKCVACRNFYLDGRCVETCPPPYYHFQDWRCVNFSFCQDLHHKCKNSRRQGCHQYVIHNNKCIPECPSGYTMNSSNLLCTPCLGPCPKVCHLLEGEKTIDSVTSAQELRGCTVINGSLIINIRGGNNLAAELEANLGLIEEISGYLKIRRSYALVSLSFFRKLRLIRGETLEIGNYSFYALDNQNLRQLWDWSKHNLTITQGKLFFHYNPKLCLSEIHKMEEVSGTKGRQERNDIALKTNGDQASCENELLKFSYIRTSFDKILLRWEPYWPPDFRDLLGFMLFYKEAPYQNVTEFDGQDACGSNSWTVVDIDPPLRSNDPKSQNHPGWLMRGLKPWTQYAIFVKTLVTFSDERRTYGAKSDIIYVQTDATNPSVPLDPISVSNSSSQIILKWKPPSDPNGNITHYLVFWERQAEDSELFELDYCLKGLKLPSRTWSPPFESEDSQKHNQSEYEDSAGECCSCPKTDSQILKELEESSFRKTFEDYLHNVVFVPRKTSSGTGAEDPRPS
Insulin receptor (Homo sapiens), sequence (P06213 763-1382 limits assumed): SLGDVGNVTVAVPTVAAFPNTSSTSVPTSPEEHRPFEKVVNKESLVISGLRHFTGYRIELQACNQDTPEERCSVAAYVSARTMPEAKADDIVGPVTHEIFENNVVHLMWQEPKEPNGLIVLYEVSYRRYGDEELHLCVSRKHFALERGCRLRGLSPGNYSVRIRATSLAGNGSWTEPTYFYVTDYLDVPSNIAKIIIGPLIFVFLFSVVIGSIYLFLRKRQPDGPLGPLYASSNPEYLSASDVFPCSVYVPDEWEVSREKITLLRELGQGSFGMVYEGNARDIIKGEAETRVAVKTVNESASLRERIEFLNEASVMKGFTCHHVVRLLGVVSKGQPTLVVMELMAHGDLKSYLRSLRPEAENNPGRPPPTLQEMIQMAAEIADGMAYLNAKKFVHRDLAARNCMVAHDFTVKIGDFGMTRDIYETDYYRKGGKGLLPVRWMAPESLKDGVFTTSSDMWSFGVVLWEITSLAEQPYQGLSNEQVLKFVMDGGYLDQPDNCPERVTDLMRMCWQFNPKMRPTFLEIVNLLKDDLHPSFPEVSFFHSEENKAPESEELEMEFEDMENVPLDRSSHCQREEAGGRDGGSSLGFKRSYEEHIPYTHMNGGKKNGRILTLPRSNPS
Serine/threonine-protein kinase 32A (Homo sapiens), sequence (Q8WU08 whole entry): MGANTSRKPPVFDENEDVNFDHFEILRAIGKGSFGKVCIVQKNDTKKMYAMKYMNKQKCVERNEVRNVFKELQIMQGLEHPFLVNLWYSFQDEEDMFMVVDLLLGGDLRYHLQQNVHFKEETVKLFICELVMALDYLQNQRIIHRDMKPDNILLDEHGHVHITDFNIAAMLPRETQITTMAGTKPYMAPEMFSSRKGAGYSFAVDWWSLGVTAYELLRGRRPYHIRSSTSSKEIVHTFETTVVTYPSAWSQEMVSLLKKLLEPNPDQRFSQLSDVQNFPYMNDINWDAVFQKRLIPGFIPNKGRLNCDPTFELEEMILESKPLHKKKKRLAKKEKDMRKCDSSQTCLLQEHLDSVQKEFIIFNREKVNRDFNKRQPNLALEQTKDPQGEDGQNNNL
[Pyruvate dehydrogenase (acetyl-transferring)] kinase isozyme 4, mitochondrial (Homo sapiens), sequence (Q16654 whole entry, looked up): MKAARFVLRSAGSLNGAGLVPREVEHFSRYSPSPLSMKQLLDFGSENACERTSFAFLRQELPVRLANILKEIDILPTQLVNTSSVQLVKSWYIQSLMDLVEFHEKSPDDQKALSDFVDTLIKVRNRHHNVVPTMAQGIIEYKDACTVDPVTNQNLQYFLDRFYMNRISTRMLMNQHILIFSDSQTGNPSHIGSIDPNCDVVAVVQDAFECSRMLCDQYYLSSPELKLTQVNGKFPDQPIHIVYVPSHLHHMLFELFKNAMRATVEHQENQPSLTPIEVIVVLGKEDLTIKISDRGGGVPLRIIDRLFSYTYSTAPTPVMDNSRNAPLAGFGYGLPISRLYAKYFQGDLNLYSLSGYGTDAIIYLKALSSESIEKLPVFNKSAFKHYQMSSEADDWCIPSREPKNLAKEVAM

## Cc1ccc(NC(=O)C2(C(=O)Nc3ccc(Nc4ncc(F)c(-c5cc(F)c6nc(C)n(C(C)C)c6c5)n4)cc3)CC2)cc1
[1]
  inhibition: 3%
[2]
  inhibition: 58%
[3]
  inhibition: 0%
SiHa
  inhibition: Active
[4]
  inhibition: 0%
[5]
  inhibition: 0%
[6]
  inhibition: 21%
[7]
  inhibition: 0%
[8]
  inhibition: 31%
[9]
  inhibition: 42%
[10]
  inhibition: 66%
[11]
  inhibition: 47%
HeLa [12]
  Activity: Active
[13]
  inhibition: 23%
[14]
  inhibition: 5%
[15]
  inhibition: 0%
[16]
  inhibition: 7%
[17]
  inhibition: 35%
HeLa [18]
  Activity: Active
[19]
  inhibition: 0%

## COc1cc2nccc(Oc3ccc(NC(=O)C4(C(=O)Nc5ccc(F)cc5)CC4)cc3)c2cc1OC [CABOZANTINIB]
Mus musculus
  inhibition: Active
